# Results taken from ChEMBL document CHEMBL3797069, “Betulin Derivatives Effectively Suppress Inflammation in Vitro and in Vivo” (J Nat Prod, 2016).
# Active and inactive are the calls of the source. The rule behind the calls is not given here.
# What was measured:
# J774 [1] = experiment: Antiinflammatory activity against mouse J774 cells assessed as inhibition of LPS-induced iNOS expression at 10 uM after 24 hrs by Western blot analysis; type: functional, cell-based
# In short: (§1)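 Murine J774 macrophages were grown 72 h to confluence in DMEM with 10% heat-inactivated FBS at 37 °C, 5% CO2. Compound was added in fresh medium with LPS for 24 h. Cells were lysed, and 20 μg protein was immunoblotted for COX-2 or iNOS with actin as the loading control, detected by chemiluminescence. n = 4, mean ± SEM versus LPS alone.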
# J774 [2] = experiment: Antiinflammatory activity against mouse J774 cells assessed as inhibition of LPS-induced COX-2 expression at 10 uM after 24 hrs by Western blot analysis; type: functional; settings: J774, 24 h; in short: as §1
# J774 [3] = experiment: Antiinflammatory activity against mouse J774 cells assessed as inhibition of LPS-induced nitric oxide production at 10 uM by Griess assay; type: functional
# In short: (§2)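 Confluent J774 monolayers were treated with LPS plus compound at 10 μM in fresh medium, 24 h. NO was read as accumulated nitrite in the medium by Griess reaction. n = 4, mean ± SEM versus cells cultured with LPS only.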
# J774 [4] = experiment: Antiinflammatory activity against mouse J774 cells assessed as inhibition of LPS-induced IL-6 production at 10 uM after 24 hrs by ELISA; type: functional; settings: J774, 24 h
# In short: (§3)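 J774 macrophages were grown 72 h to confluence, then exposed to LPS with compound at 10 μM in fresh medium for 24 h. IL-6 and MCP-1 in the culture medium were quantified by ELISA. n = 4, mean ± SEM relative to LPS-only cells.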
# J774 [5] = experiment: Antiinflammatory activity against mouse J774 cells assessed as inhibition of LPS-induced MCP-1 production at 10 uM after 24 hrs by ELISA; type: functional; settings: J774, 24 h; in short: as §3
# J774 [6] = experiment: Antiinflammatory activity in mouse J774 cells assessed as inhibition of LPS-induced nitric oxide production measured as remaining nitric oxide levels at 10 uM by Griess assay; type: functional; in short: as §2
# J774 [7] = experiment: Antiinflammatory activity in mouse J774 cells assessed as inhibition of LPS-induced iNOS expression measured as remaining protein levels at 10 uM after 24 hrs by Western blot analysis; type: functional; in short: as §1
# J774 [8] = experiment: Antiinflammatory activity against mouse J774 cells assessed as inhibition of LPS-induced IL-6 production measured as remaining IL-6 levels at 10 uM after 24 hrs by ELISA; type: functional; in short: as §3
# J774 [9] = experiment: Antiinflammatory activity against mouse J774 cells assessed as inhibition of LPS-induced COX-2 expression measured as remaining protein levels at 10 uM after 24 hrs by Western blot analysis; type: functional; in short: as §1
# J774 [10] = experiment: Antiinflammatory activity against mouse J774 cells assessed as inhibition of LPS-induced MCP-1 production measured as remaining MCP-1 levels at 10 uM after 24 hrs by ELISA; type: functional; in short: as §3
# Mus musculus [11] = experiment: Antiinflammatory activity in C57BL/6NCrl mouse assessed as inhibition of carrageenan-induced paw edema at 10 mg/kg, ip administered 2 hrs prior to carrageenan challenge measured after 3 hrs by plethysmometry; type: functional
# In short: (§4)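 Eight-week-old male mice were dosed ip with compound (10 mg/kg), dexamethasone (2 mg/kg) or PBS-8% DMSO vehicle 2 h before carrageenan. Under medetomidine/ketamine anesthesia, 45 μL of 1.5% λ-carrageenan in saline was given intradermally into one hindpaw, with saline in the contralateral paw. Paw volume was measured by plethysmometer before and at 3 and 6 h. n = 6–12.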
# J774 [12] = experiment: Downregulation of LPS-induced MCP-1 mRNA levels in mouse J774 cells after 3 to 6 hrs by qRT-PCR method; type: functional, cell-based
# In short: (§5)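 Activated J774 cells received compound at 10 μM alongside LPS. At 3, 6 or 24 h, total RNA was extracted and iNOS, IL-6 or MCP-1 mRNA was measured by TaqMan quantitative RT-PCR (40 cycles, 95 °C/60 °C) in duplicate. Levels came from a standard curve and were normalized to GAPDH. n = 4 versus LPS only.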
# J774 [13] = experiment: Downregulation of LPS-induced MCP-1 expression in mouse J774 cells at 0.3 to 10 uM after 24 hrs by ELISA; type: functional, cell-based
# In short: (§6)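 LPS-stimulated J774 cells were incubated 24 h with compound at 0.3–10 μM. IL-6 and MCP-1 concentrations in the medium were determined by ELISA. Mean + SEM, n = 4, compared with LPS alone.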
# J774 [14] = experiment: Downregulation of LPS-induced IL-6 mRNA levels in mouse J774 cells after 6 hrs by qRT-PCR method; type: functional, cell-based; in short: as §5
# Mus musculus [15] = experiment: Antiinflammatory activity in C57BL/6NCrl mouse assessed as inhibition of carrageenan-induced paw edema at 10 mg/kg, ip administered 2 hrs prior to carrageenan challenge measured after 6 hrs by plethysmometry; type: functional; in short: as §4
# J774 [16] = experiment: Downregulation of LPS-induced iNOS mRNA levels in mouse J774 cells after 6 to 24 hrs by qRT-PCR method; type: functional, cell-based; in short: as §5
# J774 [17] = experiment: Downregulation of LPS-induced IL-6 expression in mouse J774 cells at 0.3 to 10 uM after 24 hrs by ELISA; type: functional, cell-based; in short: as §6
# J774 [18] = experiment: Downregulation of LPS-induced iNOS expression in mouse J774 cells at 0.3 to 10 uM after 24 hrs by Western blot analysis; type: functional, cell-based
# In short: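 Dose–response was run in LPS-activated J774 macrophages over 24 h, with iNOS protein detected by Western blot and actin as the loading control.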
# J774 [19] = experiment: Antiinflammatory activity against mouse J774 cells assessed as inhibition of LPS-induced iNOS expression after 24 hrs by Western blot analysis; type: functional, cell-based; settings: J774, 24 h
# In short: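 Murine J774 macrophages in DMEM with 10% heat-inactivated FBS, grown 72 h to confluence, then given LPS plus compound in fresh medium for 24 h. Cells washed in ice-cold PBS and lysed; 20 μg protein per lane on Western blot for iNOS, with β-actin as loading control and chemiluminescent detection. Values relative to LPS-only cells; mean ± SEM, n = 4.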
# J774 [20] = experiment: Inhibition of LPS-induced iNOS mRNA levels in mouse J774 cells after 6 hrs by qRT-PCR method; type: functional, cell-based; in short: as §5
SMILES,Remaining nitric oxide level (% of LPS-only control) (J774 [6]),Activity (J774 [7]),Remaining IL-6 level (% of LPS-only) (J774 [8]),Activity (J774 [9]),Activity (J774 [10]),other results
C[C@@H]1C[C@H]2[C@@H]3CCC4=CC(=O)C=C[C@]4(C)[C@@]3(F)[C@@H](O)C[C@]2(C)[C@@]1(O)C(=O)CO [DEXAMETHASONE],,,,,,inhibition (J774 [1]): Active; inhibition at 10 µM (J774 [2]): 90%; inhibition at 10 µM (J774 [3]): 85%; inhibition at 10 µM (J774 [4]): 86%; inhibition at 10 µM (J774 [5]): 38%
C=C(C)[C@@H]1CC[C@]2(C(N)=O)CC[C@]3(C)[C@H](CC[C@@H]4[C@@]5(C)Cc6nccnc6C(C)(C)[C@@H]5CC[C@]43C)[C@@H]12,111.9%,34.9%,82.8%,89.9%,79.4%,
C=C(C)[C@@H]1CC[C@]2(CO)CC[C@]3(C)[C@H](CC[C@@H]4[C@@]5(C)CC[C@H](O)C(C)(C)[C@@H]5CC[C@]43C)[C@@H]12 [BETULIN],47.9%,63.4%,133.9%,175.1%,206.5%,
C=C(C)[C@@H]1CC[C@]2(C(=O)O)CC[C@]3(C)[C@H](CC[C@@H]4[C@@]5(C)CC6OC(C)(C)OC6C(C)(C)[C@@H]5CC[C@]43C)[C@@H]12 (some centres undefined),75.2%,40.7%,131.7%,117.4%,87%,
CCC(=O)OC[C@]12CC[C@]3(C(C)C)C1=C1[C@H](C[C@@H]4[C@@]5(C)CC[C@H](OC(=O)CC)C(C)(C)[C@@H]5CC[C@@]4(C)[C@]1(C)CC2)n1c(=O)n(C)c(=O)n13,55.7%,50.5%,60%,43%,80.3%,
C=C(C)[C@@H]1CC[C@]2(C(=O)O)CC[C@]3(C)[C@H](CC[C@@H]4[C@@]5(C)Cc6c[nH]nc6C(C)(C)[C@@H]5CC[C@]43C)[C@@H]12,53.3%,27.5%,39.5%,58.2%,28%,inhibition in vivo at 10 mg/kg (Mus musculus [11]): 27%; Activity (J774 [12]): Active; Activity (J774 [13]): Active; Activity (J774 [14]): Active; inhibition in vivo at 10 mg/kg (Mus musculus [15]): 44%; Activity (J774 [16]): Active; Activity (J774 [17]): Active; Activity (J774 [18]): Active
CC1(C)CC[C@]23CC[C@]4(C)[C@H](CC[C@@H]5[C@@]6(C)Cc7c([nH]c8ccccc78)C(C)(C)[C@@H]6CC[C@]54C)[C@H]2C1OC3,96.5%,94.5%,92.1%,94.8%,96.2%,
C=C(C)[C@@H]1CC[C@]2(C(=O)O)CC[C@]3(C)[C@H](CC[C@@H]4[C@@]5(C)CC[C@H](O)C(C)(C)[C@@H]5CC[C@]43C)[C@@H]12 [BETULINIC ACID],69%,57.6%,66.1%,96%,98.5%,
C=C(C)[C@@H]1CC[C@]2(C(=O)O)CC[C@]3(C)[C@H](CC[C@@H]4[C@@]5(C)Cc6c([nH]c7ccccc67)C(C)(C)[C@@H]5CC[C@]43C)[C@@H]12,79.5%,66.6%,108.9%,140.9%,83.4%,
C=C(C)[C@@H]1CC[C@]2(C(=O)O)CC[C@]3(C)[C@H](CC[C@@H]4[C@@]5(C)CCC(=O)C(C)(C)[C@@H]5CC[C@]43C)[C@@H]12 [BETUNOLIC ACID],45.3%,38.3%,87.1%,107.1%,118%,
C=C(C)[C@@H]1CC[C@]2(C=O)CC[C@]3(C)[C@H](CC[C@@H]4[C@@]5(C)Cc6cnoc6C(C)(C)[C@@H]5CC[C@]43C)[C@@H]12,113.1%,57.5%,91.4%,49.6%,102.1%,
CC1(C)CC[C@]23CC[C@]4(C)[C@H](CC[C@@H]5[C@@]6(C)Cc7c([nH]c8ccc(F)cc78)C(C)(C)[C@@H]6CC[C@]54C)[C@H]2C1OC3,122.6%,83.9%,99.3%,91.8%,108.5%,
C=C(C)[C@@H]1CC[C@]2(C(=O)O)CC[C@]3(C)[C@H](CC[C@@H]4[C@@]5(C)C[C@H](O)[C@H](O)C(C)(C)[C@@H]5CC[C@]43C)[C@@H]12,71.4%,63.6%,70.7%,93.4%,68.3%,
C=C(C)[C@@H]1CC[C@]2(C(N)=O)CC[C@]3(C)[C@H](CC[C@@H]4[C@@]5(C)Cc6cnoc6C(C)(C)[C@@H]5CC[C@]43C)[C@@H]12,66.5%,8.3%,90.9%,105.5%,57.6%,IC50 (J774 [19]): 300 nM; inhibition (J774 [20]): inactive
C=C(C)[C@@H]1CC[C@]2(C(=O)O)CC[C@]3(C)[C@H](CC[C@@H]4[C@@]5(C)Cc6nccnc6C(C)(C)[C@@H]5CC[C@]43C)[C@@H]12,,,,,,IC50 (J774 [19]): 300 nM; inhibition (J774 [20]): inactive
C=C(C)[C@@H]1CC[C@]2(/C=N/O)CC[C@]3(C)[C@H](CC[C@@H]4[C@@]5(C)CC[C@H](O)C(C)(C)[C@@H]5CC[C@]43C)[C@@H]12,31.3%,6.2%,98.3%,127%,136.9%,IC50 (J774 [19]): 300 nM; inhibition (J774 [20]): inactive
C=C(C)[C@@H]1CC[C@]2(C(=O)O)CC[C@]3(C)[C@H](CC[C@@H]4[C@@]5(C)Cc6c([nH]c7ccc(OC)cc67)C(C)(C)[C@@H]5CC[C@]43C)[C@@H]12,97.5%,95.1%,123.5%,162.6%,73.1%,
